Most compounds without a hit are left out; they make up all but 8.9% or so of the library.
MT stabilizer – microtubule stabilizers in HeLa cells, primary screen, imaging, high-content imaging; AID 2205, 2009; 200,000 tested, 0.83% active; HeLa tubulin immunostaining HCS, 24 h; share of cells brighter than vehicle mean+2SD; % tubulin-high responders, % at 10 µM;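 active = plate Z-score above 3 for both tubulin-high and condensed-nucleus cell shares, with cell loss under 80%, at 10 µM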;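 also: anti alpha tubulin signal scored within the nucleus-defined area of each cell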
L major viab – Leishmania major promastigote growth inhibition, primary screen; Leishmania major promastigotes, resazurin fluorescence viability; inhibition, % at 10 µM; 200,000 tested, 9% active; in the data active = inhibition above about 50%;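 also: promastigotes grown with compound for 44 hours at 28 °C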
HSV replic up – enhancers of HSV replication in host cells, fold increase, host cell viability | HSV replication augmentation in cells | maximum fold increase | 220,000 tested, 0.005% active | AID 1956, 2009; in the data active = maximum fold increase above about 1.5; tested in PC3 cells
b-catenin transl – modulators of beta-catenin nuclear translocation, primary screen, imaging, HeLa cells, immunofluorescence, high-content | nuclear translocation activity, % at 5 µM | 190,000 tested, 0.3% active;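 active = nuclear translocation activity above 50% at 5 µM, with a well cell count of 50 or more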;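 also: per-cell ratio of nuclear to cytoplasmic median beta-catenin stain intensity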
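Test system: human HeLa cell line; Doses: 5 µM primary, 0.02–20 µM confirmation; Incubation: 24 h compound exposure, 37°C; Detection: beta-catenin immunofluorescence imaging with DAPI; Read-out: beta-catenin nuclear/cytoplasmic ratio, % activation.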
Dynein cargo inh – inhibitors of GR-EGFP nuclear translocation, primary screen, dynein cargo transport inhibitor project, imaging, high-content, 3617.4 mouse cells. 220,000 tested, 0.47% active. z-score, hits read low. test concentration mostly 20 µM; stimulated with dexamethasone, 1 µM; stronger effect = lower value;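 active = plate z-score of nuclear minus cytoplasmic receptor signal below a set negative limit, without overly bright fluorescence or cell loss, cut at about -3.5 in these data, passing the limit was not always enough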;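 also: z-score of nuclear minus cytoplasmic ring GR-EGFP intensity difference per well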
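Buffer or medium: Induction medium lacking tetracycline, stripped serum | Also added: Dexamethasone agonist, 1.0 µM final, for 30 min | Timing: 48 h induction, 1 h compound, 30 min dex at 37 °C | Detection: Formaldehyde fixation, Hoechst nuclear stain, 10x automated fluorescence imaging | Measure: Nuclear versus cytoplasmic GR-EGFP signal, averaged per well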
A number is an active result; n = inactive; u = inconclusive; x = no result given.

SMILES	MT stabilizer	L major viab	HSV replic up	b-catenin transl	Dynein cargo inh
CC(C)c1ccccc1-n1c(SCC(=O)c2ccc3c(c2)NC(=O)CO3)nc2ccccc2c1=O	n	66.7	n	n	n
COc1ccccc1NC(=O)c1cc2n(n1)C(C(F)(F)F)CC(c1ccc3c(c1)OCO3)N2 (stereo not given)	n	62	n	n	n
COc1ccc(C2CC(=O)C3=C(C2)Nc2ncnn2C3c2ccccc2C)cc1 (stereo not given)	n	100	n	n	n
Cc1ccc(Nc2nnc(SCC(=O)Nc3ccccc3[N+](=O)[O-])s2)cc1	n	n	n	n	n
Nc1ccc2oc(-c3ccc4nc[nH]c4c3)nc2c1	n	n	n	n	n
CC(C)(C)C(=O)Cn1ncc(N2CCOCC2)c(Br)c1=O	n	n	n	n	n
CSc1nc2ccc(S(=O)(=O)N3CCCC3)cc2s1	n	n	n	n	n
Cc1ccc(S(=O)(=O)O/N=C2\CCCc3ccccc32)cc1	n	n	n	n	n
Cc1ccc2c(c1)nnn2C1CCN(S(=O)(=O)c2ccc(C(=O)N(C)C)cc2)CC1	n	n	n	n	n
COc1ccc(C(C)=O)cc1COc1nc(C)nc2ccccc12	15.1	n	n	n	n
CCOC(=O)/C(C#N)=C\c1ccc(O)c(OC)c1	n	n	n	n	n
COc1ccc(Cl)cc1NC(=O)c1ccco1	n	64	n	n	n
COc1ccc(Nc2nc(OC)nc(N3CCN(c4ccc(OC)cc4)CC3)n2)cc1	n	n	n	n	n
COc1ccccc1OCCCCN1CCN(C(c2ccccc2)c2ccccc2)CC1	n	93.2	n	n	n
CC(=O)NC(c1ccco1)c1ccc2cccnc2c1O (stereo not given)	n	98	n	x	n
COc1ccc(OC(C)C(=O)NCCC2=CCCCC2)cc1 (stereo not given)	n	n	n	n	n
CC(C)CCn1c(N)c(S(=O)(=O)c2cccs2)c2nc3ccccc3nc21	n	70	n	n	n
c1ccc2c(Oc3ccc4c(c3)OCO4)nncc2c1	n	n	n	n	n
CSc1ccc(C2CC(=O)Nc3nc(SC)[nH]c(=O)c32)cc1 (stereo not given)	n	n	n	n	n
Cc1ccc(C(=O)O/N=C/c2c(N3CCOCC3)n(C)c3ccccc23)cc1	n	98	n	x	n
CCc1ccc2[nH]c(=O)c(CN(Cc3ccccc3)C(=O)Nc3ccccc3OC)cc2c1	n	63.6	n	n	n
CCCc1cc(=O)[nH]c(-n2[nH]c3c(c2=O)CCCC3)n1	n	94	x	x	n
Cc1ccc(NS(=O)(=O)c2cc(C(=O)Nc3cccc([N+](=O)[O-])c3)ccc2C)cc1	n	67	n	n	n
O=C(/C=C/c1ccccc1O)c1ccc(Cl)cc1	n	99.9	n	n	n
CCOC(=O)C1CCN(c2ncnc3c2[nH]c2cccc(OC)c23)CC1	n	73	n	n	n
SMILES	MT stabilizer	L major viab	HSV replic up	b-catenin transl	Dynein cargo inh
Cc1nnc(SCC(=O)N2CCc3ccccc32)s1	n	n	n	n	n
CCOC(=O)CSC1=C(C#N)C(c2ccccc2OC)CC(=O)N1 (stereo not given)	21.5	n	n	n	n
Cc1nc(NC(=O)c2ccc(Cl)cc2)sc1Cc1ccc2c(c1)OCO2	13.1	73.3	n	x	n
CCOc1ccc(NC(=O)C(=O)NCCCn2ccnc2)cc1	n	n	n	n	n
CCC(C)(C)C1CCC2(CC1)NC(=S)N(c1ccccc1)N2 (stereo not given)	x	x	n	n	n
CS(=O)(=O)Cc1nc2ccccc2oc1=O	n	100	n	n	n
CSc1cccc(NC(=S)N2CCC(N(C)C3CCCCC3C)CC2)c1 (stereo not given)	n	82.1	n	n	n
Cc1cccc(N2CCN(C(=O)C3CCN(S(=O)(=O)c4cccc5nsnc45)CC3)CC2C)c1 (stereo not given)	n	51	n	n	n
COc1ccc(C/C(N)=N/OC(C)=O)cc1OC	n	n	n	n	n
C/C(=N\NC(=O)c1ccc(Cn2cc([N+](=O)[O-])cn2)o1)c1cccc(NC(=O)c2cccnc2)c1	n	n	n	x	n
O=C(NC(=S)Nc1ccc(S(=O)(=O)N2CCCCCC2)cc1)c1cccs1	n	n	n	n	n
CCOC(=O)/C(C#N)=C1\Nc2ccccc2N=C1N(CC(C)C)CC(C)C	n	81.1	n	n	n
CCn1c(=N)n(CC(=O)c2ccc(OC)cc2)c2ccccc21	n	94.5	n	n	n
O=C(NNC(=S)Nc1cccc(C(F)(F)F)c1)c1ccccc1Cl	n	n	n	n	n
Cc1cccc(NCc2ccc(O)c3ncccc23)c1	n	n	n	n	n
OCCC1CN(CC#Cc2ccccc2)CCN1C1CCCC1 (stereo not given)	n	n	n	n	n
CCC(C)N1C(=O)/C(=C/c2c(NCCCOC(C)C)nc3c(C)cccn3c2=O)SC1=S (stereo not given)	n	n	u	n	n
COc1ccc(NC(=O)CSc2nc3ccccc3c(=O)n2CCC(=O)N2CCCCC2)cc1	n	70	n	x	n
CC(C)NC(=O)C1CCN(C2CCN(C(=O)c3cc4c(s3)CCCCC4)CC2)CC1	n	89	n	n	n
Cc1cccc(N(CC(O)CON=C2c3ccccc3-c3ccccc32)S(C)(=O)=O)c1 (stereo not given)	n	56.1	n	n	n
CCc1nnc(NC(=O)CSc2nnc(-c3c[nH]c4ccccc34)n2CCOC)s1	n	n	n	n	n
C=C(C)C(=O)Nc1cccc(C2=NOC3(C2)C[C@@H](C(N)=O)N(C(=O)c2ccc(OC)cc2)C3)c1 (stereo not given in full)	x	x	n	n	n
O=C(c1cc2sccc2n1Cc1ccccc1)N1CCCc2ccccc21	n	63	n	n	n
CN(C(=O)COC(=O)c1ccc(Cl)cc1N)C1CCS(=O)(=O)C1 (stereo not given)	n	n	n	n	n
O=Cc1ccc(-c2ccc([N+](=O)[O-])cc2Cl)o1	n	60	n	n	n
SMILES	MT stabilizer	L major viab	HSV replic up	b-catenin transl	Dynein cargo inh
COC(=O)c1ccc(CN2CCN(C3CCCCC3)C(CCO)C2)cc1 (stereo not given)	n	53.7	n	n	n
CC1CC(NC(=O)CC#N)CC(C)(C)C1 (stereo not given)	x	x	n	n	n
CCOC(=O)Cn1c2ccccc2c2nc(C)sc21	n	n	n	n	n
Cc1nc(-c2ccccn2)sc1C(=O)O	n	n	n	n	n
CCOC(=O)C1=C(C)NC(=S)NC1c1ccc(-c2ccc(Cl)cc2)o1 (stereo not given)	n	63	n	n	n
NC(=NC(=O)c1ccc(OC(F)(F)F)cc1)c1ccc(C(F)(F)F)cn1	x	x	n	n	n
COc1cccc(/C=N/N2CCOCC2)c1O	n	n	n	n	n
